The text below walks through data of ChEMBL document CHEMBL1153392, “Identification of a metabolically stable triazolopyrimidine-based dihydroorotate dehydrogenase inhibitor with antimalarial activity in mice” (J Med Chem, 2009).

The test system of series [1] is Liver microsomes. The note with it: human, 1 µM.
In series [2] the test system is Liver microsomes. The settings on record: human, 1 µM. This is another data set of the same source.
The target in series [3] is T1, Dihydroorotate dehydrogenase (Plasmodium falciparum, UniProt Q54A96).
T1 sequence (Q54A96 whole entry): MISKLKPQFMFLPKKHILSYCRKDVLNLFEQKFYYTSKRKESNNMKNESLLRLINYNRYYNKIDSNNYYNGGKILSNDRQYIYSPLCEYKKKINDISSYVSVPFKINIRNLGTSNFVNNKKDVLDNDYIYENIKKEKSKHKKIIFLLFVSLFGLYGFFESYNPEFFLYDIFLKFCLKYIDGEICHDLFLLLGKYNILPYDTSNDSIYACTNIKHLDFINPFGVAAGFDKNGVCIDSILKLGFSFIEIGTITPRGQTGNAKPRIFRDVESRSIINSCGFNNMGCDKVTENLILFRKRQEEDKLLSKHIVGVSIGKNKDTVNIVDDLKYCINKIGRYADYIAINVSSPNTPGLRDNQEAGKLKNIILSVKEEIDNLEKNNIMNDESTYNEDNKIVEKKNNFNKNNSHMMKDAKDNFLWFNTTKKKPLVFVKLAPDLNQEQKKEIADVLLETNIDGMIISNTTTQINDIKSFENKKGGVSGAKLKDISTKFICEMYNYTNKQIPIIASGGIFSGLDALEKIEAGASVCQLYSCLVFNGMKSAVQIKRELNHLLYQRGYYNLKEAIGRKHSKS
The series can be described thus: Inhibition of Plasmodium falciparum DHODH. The procedure, abridged: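 Truncated soluble recombinant enzyme expressed in E. coli. Triplicate points per inhibitor concentration; IC50 from fit to Vi = Vo/(1+[I]/IC50).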

Another series has as its system Plasmodium falciparum. The series can be described thus: Antiplasmodial activity against Plasmodium falciparum 3D7 by [3H]hypoxanthine uptake. In kind it is functional, organism-based. An outline of the steps: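 Proliferation of drug-treated infected erythrocytes measured by [3H]hypoxanthine uptake over a range of inhibitor concentrations, triplicate points per concentration. EC50 derived from a Hill-slope logistic fit.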

The test system of another series is Plasmodium berghei. The series can be described thus: Inhibition of Plasmodium berghei ANKA DHODH. The procedure, abridged: (§1)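 Truncated soluble enzyme expressed in E. coli and purified. DCIP (0.12 mM) reduction followed at 600 nm with 5-10 nM enzyme, 0.2 mM L-dihydroorotate and 0.02 mM CoQD in 100 mM HEPES pH 8.0, 150 mM NaCl, 10% glycerol, 0.1% Triton, 20 °C. Triplicate points per concentration; IC50 fitted.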

Series [4] deals with Dihydroorotate dehydrogenase (quinone), mitochondrial (Homo sapiens, UniProt Q02127). The series is described as follows: Inhibition of human DHODH. The procedure, abridged:
as §1

Dihydroorotate dehydrogenase (quinone), mitochondrial, sequence (Q02127 whole entry): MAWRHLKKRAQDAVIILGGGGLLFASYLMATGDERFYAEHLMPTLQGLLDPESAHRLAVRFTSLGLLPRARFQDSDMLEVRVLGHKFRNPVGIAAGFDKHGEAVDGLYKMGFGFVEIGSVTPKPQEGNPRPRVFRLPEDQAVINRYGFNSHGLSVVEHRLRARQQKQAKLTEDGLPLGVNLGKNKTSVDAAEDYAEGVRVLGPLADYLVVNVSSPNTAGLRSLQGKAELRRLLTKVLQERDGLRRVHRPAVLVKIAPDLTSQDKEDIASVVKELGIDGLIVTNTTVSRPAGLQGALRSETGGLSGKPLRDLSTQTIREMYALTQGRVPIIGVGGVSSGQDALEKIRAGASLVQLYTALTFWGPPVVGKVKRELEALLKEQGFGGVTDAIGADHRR

For the compound `Cc1cc(Nc2cccc(C(F)(F)F)c2)n2ncnc2n1`, the CL in the series on Liver microsomes [1] was 29 µL/min/mg. Further, in the series on Liver microsomes [2], the t1/2 was found to be 1 h. In addition, the figures for the IC50 (in series [3]; with Plasmodium berghei) were 14 µM and 55 µM, respectively. For the same compound, the EC50 (commonly the midpoint of the concentration-response curve) with Plasmodium falciparum came out at 19 µM.
Regarding `Cc1ccc(Nc2cc(C)nc3ncnn23)cc1`, the IC50 (usually the concentration at which inhibition is half-maximal) is 4.2 µM in series [3] and 16 µM in the series on Plasmodium berghei. The compound also came in with an EC50 with Plasmodium falciparum of 6.4 µM.
For the compound `Cc1cc(Nc2cccc(F)c2F)n2ncnc2n1`, the results for the IC50 (in series [3]; with Plasmodium berghei) were 39 µM and more than 100 µM, respectively.
In the series with Liver microsomes [1], `Cc1cc(Nc2cccc(Cl)c2)n2ncnc2n1` returned a CL of 38 µL/min/mg. This compound came in with a t1/2 with Liver microsomes [2] of 0.75 h. This compound also had an IC50 in series [3] of 1.4 µM.
Regarding `Cc1cc(Nc2ccc(OC(F)(F)F)cc2)n2ncnc2n1`, the IC50 in series [4] is more than 100 µM; in series [3], 1.2 µM; in the series on Plasmodium berghei it was 4 µM.
For `Cc1cc(Nc2ccc(F)c(F)c2F)n2ncnc2n1`, the IC50 in series [3] was 29 µM; with Plasmodium berghei, more than 100 µM. The compound further returned an EC50 in the series with Plasmodium falciparum of more than 50 µM.
The corresponding values for `Cc1cc(Nc2cc(F)ccc2F)n2ncnc2n1` are more than 50 µM, more than 100 µM and more than 50 µM.
As to `Cc1cc(Nc2ccc(C)c(F)c2)n2ncnc2n1`, the IC50 is more than 100 µM in series [4], 0.86 µM in series [3] and 3.2 µM with Plasmodium berghei. This compound also had a CL in the series on Liver microsomes [1] of 49 µL/min/mg. The t1/2 with Liver microsomes [2] stood at 0.6 h. The compound further had an EC50 in the series on Plasmodium falciparum of 3.6 µM.
With `Cc1cc(Nc2ccccc2Cl)n2ncnc2n1`, the IC50 (in series [3]; with Plasmodium berghei) was more than 100 µM in each case. Also, in the series with Plasmodium falciparum, the EC50 was 30 µM.
In the case of `Cc1cc(Nc2ccc(F)c(C)c2)n2ncnc2n1`, the IC50 in series [3] was 4.6 µM; in the series with Plasmodium berghei, 21 µM. The response in the series with Plasmodium falciparum was half-maximal at 8.7 µM (EC50).
Turning to `Cc1cc(Nc2ccccc2C(F)(F)F)n2ncnc2n1`, the IC50 (in series [3]; in the series on Plasmodium berghei) was more than 100 µM throughout.
As for `Cc1cc(Nc2c(F)c(F)cc(F)c2F)n2ncnc2n1`, the half-maximal inhibitory concentration (IC50) (in series [3]; in the series with Plasmodium berghei) was more than 100 µM each time. This compound had an EC50 with Plasmodium falciparum of more than 50 µM.
With `Cc1cc(Nc2ccc(F)cc2)n2ncnc2n1`, the IC50 in series [3] is 19 µM; in the series on Plasmodium berghei, more than 100 µM. In addition, the EC50 with Plasmodium falciparum came to 50 µM.
As for `Cc1cc(Nc2ccc(F)c(F)c2)n2ncnc2n1`, the results for the IC50 (in series [3]; with Plasmodium berghei) were 8 µM and 10 µM, respectively. Moreover, the EC50 in the series with Plasmodium falciparum is more than 50 µM.
Turning to `Cc1cc(Nc2ccc(OC(F)F)cc2)n2ncnc2n1`, the IC50 was determined as 2.8 µM in series [3] and 25 µM in the series on Plasmodium berghei. Further, the 50% effective concentration (EC50) in the series with Plasmodium falciparum stood at 8.2 µM.
In the case of `Cc1cc(Nc2cc(F)cc(F)c2)n2ncnc2n1`, the results for the IC50 (in series [3]; in the series with Plasmodium berghei) were 9.4 µM and 21 µM, respectively.
Regarding `Cc1cc(Nc2ccc(-c3ccccc3)cc2)n2ncnc2n1`, in series [3], the IC50 was 5.3 µM. In the series with Plasmodium falciparum, the EC50 was more than 50 µM.
`Cc1cc(Nc2ccc(C#N)c(C(F)(F)F)c2)n2ncnc2n1` gave a CL in the series with Liver microsomes [1] of 6.2 µL/min/mg. In the series with Liver microsomes [2], the t1/2 was determined as 4.67 h. Further, the IC50 in series [3] was 4.9 µM; in the series with Plasmodium berghei it was 11 µM. This compound also registered an EC50 with Plasmodium falciparum of 8.8 µM.
Turning to `Cc1cccc(Nc2cc(C)nc3ncnn23)c1`, the IC50 in series [3] was 4.9 µM; in the series on Plasmodium berghei it was more than 100 µM. Moreover, the EC50 in the series with Plasmodium falciparum was 37 µM.
`Cc1cc(Nc2c(F)c(F)c(F)c(F)c2F)n2ncnc2n1`: the IC50 (in series [3]; with Plasmodium berghei) was more than 100 µM throughout. For the same compound, the EC50 in the series on Plasmodium falciparum is more than 50 µM.
`Cc1cc(Nc2cc(C(F)(F)F)cc(C(F)(F)F)c2)n2ncnc2n1`: the IC50 (in series [3]; in the series with Plasmodium berghei) was more than 100 µM each time. Besides, in the series on Plasmodium falciparum, the EC50 is more than 5 µM.
In the case of `COc1ccc(Nc2cc(C)nc3ncnn23)cc1`, the IC50 is 4.6 µM in series [3] and more than 50 µM in the series on Plasmodium berghei. For the same compound, the EC50 in the series with Plasmodium falciparum stood at 14 µM.
Consider `Cc1cc(Nc2ccc(Cl)c(C(F)(F)F)c2)n2ncnc2n1`, for which the values for the IC50 (in series [4]; in series [3]; in the series with Plasmodium berghei) were more than 100 µM, 0.8 µM and 2.4 µM, respectively. The CL in the series on Liver microsomes [1] came to 13 µL/min/mg. Besides, the t1/2 with Liver microsomes [2] amounted to 2.17 h. The EC50 with Plasmodium falciparum was more than 5 µM.
For the compound `Cc1cc(Nc2ccc(Br)c(C(F)(F)F)c2)n2ncnc2n1`, the IC50 in series [4] is more than 100 µM; in series [3], 0.45 µM; with Plasmodium berghei it was 1.5 µM. Besides, the CL in the series with Liver microsomes [1] stood at 14 µL/min/mg. The same compound displayed a t1/2 in the series on Liver microsomes [2] of 2.17 h. Moreover, a half-maximal response with Plasmodium falciparum (EC50) required 2.6 µM.
In the series with Liver microsomes [1], `Cc1cc(Nc2cccc(F)c2)n2ncnc2n1` showed a CL of 18 µL/min/mg. Besides, the t1/2 in the series on Liver microsomes [2] turned out to be 1.62 h. Besides, the results for the half-maximal inhibitory concentration (IC50) (in series [3]; in the series on Plasmodium berghei) were 9.2 µM and more than 100 µM, respectively. The same compound gave an EC50 in the series with Plasmodium falciparum of 34 µM.
For `Cc1cc(Nc2ccc(C(F)(F)F)c(F)c2)n2ncnc2n1`, the IC50 was more than 100 µM in series [4], 0.077 µM in series [3] and 0.26 µM in the series on Plasmodium berghei. In the series on Liver microsomes [1], this compound showed a CL of 4.8 µL/min/mg. Moreover, in the series with Liver microsomes [2], the t1/2 is 6 h. In the series with Plasmodium falciparum, this compound showed an EC50 of 1.3 µM.
In the case of `Cc1cc(Nc2ccc([N+](=O)[O-])cc2)n2ncnc2n1`, the IC50 in series [3] amounted to 4.3 µM; with Plasmodium berghei, 3.7 µM.
Turning to `Cc1cc(Nc2ccccc2F)n2ncnc2n1`, the IC50 (in series [3]; in the series on Plasmodium berghei) was more than 100 µM throughout. For the same compound, the EC50 in the series with Plasmodium falciparum is more than 50 µM.
With `Cc1cc(Nc2c(F)cc(F)cc2F)n2ncnc2n1`, the IC50 (in series [3]; in the series on Plasmodium berghei) was more than 100 µM throughout.
Consider `Cc1cc(Nc2ccccc2C#N)n2ncnc2n1`, for which the concentration for half-maximal inhibition (IC50) (in series [3]; in the series with Plasmodium berghei) was more than 100 µM throughout. Further, it took 25 µM to reach a half-maximal effect in the series with Plasmodium falciparum (EC50).
Turning to `Cc1cc(Nc2ccc(Cl)cc2)n2ncnc2n1`, the IC50 in series [4] is more than 100 µM; in series [3] it was 1.6 µM; in the series with Plasmodium berghei it was 5.7 µM. A half-maximal effect in the series on Plasmodium falciparum (EC50) was put at 12 µM.
Turning to `Cc1cc(Nc2ccccc2C)n2ncnc2n1`, the IC50 (in series [3]; in the series with Plasmodium berghei) was more than 100 µM throughout. For the same compound, the EC50 in the series with Plasmodium falciparum was more than 50 µM.
As to `Cc1cc(Nc2ccc(C)c(C(F)(F)F)c2)n2ncnc2n1`, the IC50 in series [4] was more than 100 µM; in series [3], 1.55 µM; in the series on Plasmodium berghei, 7.3 µM.
Take `Cc1cc(Nc2c(F)cccc2F)n2ncnc2n1`: the IC50 (in series [3]; in the series on Plasmodium berghei) was more than 100 µM in each case. For the same compound, the EC50 with Plasmodium falciparum was more than 50 µM.
Turning to `Cc1ccc(Nc2cc(C)nc3ncnn23)c(F)c1`, the IC50 was 27 µM in series [3] and more than 100 µM in the series on Plasmodium berghei. For the same compound, it took 35 µM to reach a half-maximal effect in the series with Plasmodium falciparum (EC50).
With `Cc1cc(Nc2ccc(C)c(C)c2)n2ncnc2n1`, the IC50 was more than 100 µM in series [4], 0.35 µM in series [3] and 4 µM in the series on Plasmodium berghei. For the same compound, the CL in the series with Liver microsomes [1] came out at 77 µL/min/mg. In the series with Liver microsomes [2], this compound returned a t1/2 of 0.383 h.
With `Cc1cc(Nc2cc(F)c(F)cc2F)n2ncnc2n1`, the IC50 in series [3] was 17 µM; with Plasmodium berghei, more than 100 µM. The same compound showed an EC50 with Plasmodium falciparum of more than 50 µM.
`Cc1cc(Nc2ccc(Cc3ccccc3)cc2)n2ncnc2n1`: the IC50 is 2.2 µM in series [3] and more than 100 µM in the series on Plasmodium berghei. This compound also showed a concentration giving a half-maximal response (EC50) in the series on Plasmodium falciparum of 5 µM.
As to `Cc1cc(Nc2ccc(Br)cc2)n2ncnc2n1`, the IC50 in series [4] was more than 100 µM; in series [3], 0.78 µM; with Plasmodium berghei, 1.3 µM. For the same compound, the response with Plasmodium falciparum was half-maximal at 4.2 µM (EC50).
